According to ChEMBL document CHEMBL1154321, “Benzoxazole piperidines as selective and potent somatostatin receptor subtype 5 antagonists” (Bioorg Med Chem Lett, 2009):
Values after ≈ are worked out from the molar mass of the structure shown.

Tests used:
[1] = target: Somatostatin receptor type 5 (Homo sapiens, UniProt P35346); experiment: Displacement of SST14 from human recombinant SST5 receptor expressed in CHO cells by radioligand binding assay; type: cell-based
Method in brief: (§1)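 Membranes prepared by sonication from cells expressing the SST receptor subtype, incubated with radiolabeled 11-Tyr SST-14 tracer and test compound at varying concentrations; non-labeled SST-14 defined non-specific binding. Incubation stopped by glass-fiber filtration, bound radioactivity counted; IC50 for half-maximal binding inhibition estimated and Ki derived.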

[2] = target: Somatostatin receptor type 2 (Homo sapiens, UniProt P30874); experiment: Displacement of SST14 from human recombinant SST2 receptor; method in brief: as §1
Sequence of Somatostatin receptor type 2 (P30874 whole entry): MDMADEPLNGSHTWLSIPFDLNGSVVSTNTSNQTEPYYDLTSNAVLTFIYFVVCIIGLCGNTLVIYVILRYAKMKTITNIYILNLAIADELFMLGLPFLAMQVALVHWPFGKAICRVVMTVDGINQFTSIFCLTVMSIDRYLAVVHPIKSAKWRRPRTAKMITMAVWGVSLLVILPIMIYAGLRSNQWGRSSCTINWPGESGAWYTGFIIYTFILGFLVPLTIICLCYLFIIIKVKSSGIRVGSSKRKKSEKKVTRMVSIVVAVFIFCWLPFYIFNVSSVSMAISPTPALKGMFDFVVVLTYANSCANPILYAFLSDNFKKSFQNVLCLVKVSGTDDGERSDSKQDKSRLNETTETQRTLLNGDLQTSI

[3] = target: Somatostatin receptor type 3 (Homo sapiens, UniProt P32745); experiment: Displacement of SST14 from human recombinant SST3 receptor; method in brief: as §1
Sequence of Somatostatin receptor type 3 (P32745 whole entry): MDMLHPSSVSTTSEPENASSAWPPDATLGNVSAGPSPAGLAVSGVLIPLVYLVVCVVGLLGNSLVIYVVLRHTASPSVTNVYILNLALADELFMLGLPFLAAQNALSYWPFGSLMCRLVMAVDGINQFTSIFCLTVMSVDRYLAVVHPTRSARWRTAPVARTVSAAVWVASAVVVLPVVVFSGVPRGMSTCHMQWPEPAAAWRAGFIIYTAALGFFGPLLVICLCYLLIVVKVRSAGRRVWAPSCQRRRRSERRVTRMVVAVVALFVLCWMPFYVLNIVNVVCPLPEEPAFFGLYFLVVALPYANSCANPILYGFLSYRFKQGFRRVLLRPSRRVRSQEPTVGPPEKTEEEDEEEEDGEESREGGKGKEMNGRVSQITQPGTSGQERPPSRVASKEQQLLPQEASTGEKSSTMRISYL

[4] = target: Somatostatin receptor type 4 (Homo sapiens, UniProt P31391); experiment: Displacement of SST14 from human recombinant SST4 receptor; method in brief: as §1
Sequence of Somatostatin receptor type 4 (P31391 whole entry): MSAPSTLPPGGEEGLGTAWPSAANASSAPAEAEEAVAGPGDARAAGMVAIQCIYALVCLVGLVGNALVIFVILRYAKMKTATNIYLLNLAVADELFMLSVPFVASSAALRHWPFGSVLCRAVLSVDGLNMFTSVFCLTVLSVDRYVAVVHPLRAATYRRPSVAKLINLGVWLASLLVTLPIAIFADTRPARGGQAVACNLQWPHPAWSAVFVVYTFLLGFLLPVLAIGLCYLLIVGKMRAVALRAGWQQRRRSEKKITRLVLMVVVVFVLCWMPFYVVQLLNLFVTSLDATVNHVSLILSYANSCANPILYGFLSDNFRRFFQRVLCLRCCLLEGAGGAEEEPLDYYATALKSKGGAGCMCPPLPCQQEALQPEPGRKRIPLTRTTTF

[5] = Solubility in phosphate buffer at pH 6.5 by lyophilization solubility assay; type: physicochemical
Method in brief: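 Lyophilized DMSO stock solutions redissolved in 50 mM phosphate buffer, pH 6.5; solubility read spectrophotometrically.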

[6] = sPermeability by PAMPA; type: ADME; conditions: read-out: permeability
Method in brief: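 Parallel artificial membrane permeation; Pe categorized as low (<0.1), medium (0.1–1.0) or high (>1.0).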

[7] = Octanol-TAPSO partition coefficient, log D at pH 7.4 by spectrophotometry; type: physicochemical; conditions: octanol/TAPSO buffer
Method in brief: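 Spectrophotometric log D in 1-octanol/50 mM TAPSO buffer, pH 7.4, containing 5% (v/v) DMSO.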

[8] = Dissociation constant, pKa by spectrophotometry; type: physicochemical
[9] = Clearance in Wistar rat administered as single dose; type: ADME, organism-based; conditions: in vivo
[10] = Volume of distribution at steady state in Wistar rat administered as single dose; type: ADME, organism-based; conditions: in vivo, read-out: Vdss
[11] = Terminal half-life in Wistar rat administered as single dose; type: ADME, organism-based; conditions: in vivo, read-out: beta t1/2 (converted)
[12] = Oral bioavailability in Wistar rat administered as single dose; type: ADME, organism-based; conditions: in vivo
Histamine H1 receptor = Histamine H1 receptor (Homo sapiens, UniProt P35367); experiment: Binding affinity to human histamine H1 receptor
Sequence of Histamine H1 receptor (P35367 whole entry): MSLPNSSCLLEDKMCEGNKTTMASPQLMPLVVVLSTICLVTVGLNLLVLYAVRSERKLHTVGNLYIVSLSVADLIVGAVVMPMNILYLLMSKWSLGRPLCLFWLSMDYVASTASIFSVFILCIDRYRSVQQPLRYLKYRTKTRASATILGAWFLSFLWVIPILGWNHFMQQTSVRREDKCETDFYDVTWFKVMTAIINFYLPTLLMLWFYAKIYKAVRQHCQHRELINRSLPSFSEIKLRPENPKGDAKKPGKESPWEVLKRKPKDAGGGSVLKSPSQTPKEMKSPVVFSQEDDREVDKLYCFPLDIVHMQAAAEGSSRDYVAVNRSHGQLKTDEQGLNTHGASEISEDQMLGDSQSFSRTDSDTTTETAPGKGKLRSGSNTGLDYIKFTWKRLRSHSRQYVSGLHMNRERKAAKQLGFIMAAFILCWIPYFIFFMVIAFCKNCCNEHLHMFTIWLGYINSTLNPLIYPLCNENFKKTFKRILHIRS

Homo sapiens = species: Homo sapiens; experiment: Selectivity ratio of Ki for human histamine H1 receptor to Ki for human SST5 receptor

Sequence of Somatostatin receptor type 5 (P35346 whole entry): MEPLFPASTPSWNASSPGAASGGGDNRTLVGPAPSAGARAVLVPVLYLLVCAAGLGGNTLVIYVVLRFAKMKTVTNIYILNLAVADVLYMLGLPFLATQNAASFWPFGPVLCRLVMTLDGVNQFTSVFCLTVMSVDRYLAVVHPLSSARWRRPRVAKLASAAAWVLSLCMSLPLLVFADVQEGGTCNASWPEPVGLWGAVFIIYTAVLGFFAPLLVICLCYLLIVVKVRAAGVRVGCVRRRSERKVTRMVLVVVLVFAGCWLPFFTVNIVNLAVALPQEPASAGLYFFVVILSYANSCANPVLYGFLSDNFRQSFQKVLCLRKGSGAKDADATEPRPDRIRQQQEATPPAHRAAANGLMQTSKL

Row | Compound | Ki [1] | Ki [2] | Ki [3] | Ki [4] | also measured
1 | CCOc1cc(CN2CCC(Nc3nc4ccccc4o3)CC2)cc(OCC)c1F | 0.178 µM | > 10 µM | > 10 µM | > 10 µM | 
2 | CCOc1cc(NCc2cccc(Nc3nc4ccccc4s3)c2)ccc1OC | > 1 µM | > 10 µM | > 10 µM | > 10 µM | 
3 | CCOc1cc(CN2CCC(Nc3nc4cccnc4s3)CC2)ccc1OC | 0.309 µM | > 10 µM | > 10 µM | > 10 µM | 
4 | CCOc1cc(CN2CCC(Nc3nc4ccccc4o3)CC2)cc(OCC)c1N | 0.033 µM | > 10 µM | > 10 µM | > 10 µM | 
5 | CCOc1cc(N2CCN(C(=O)Nc3nc4ccccc4s3)CC2)ccc1OC | > 1 µM | > 10 µM | > 10 µM | > 10 µM | 
6 | CCOc1cc(CN2CCC(Nc3nc4ccccc4o3)CC2)c(F)cc1OCCO | > 1 µM | > 10 µM | > 10 µM | > 10 µM | 
7 | CCOc1cc(CN2CCC(Nc3nc4ccccc4[nH]3)CC2)ccc1OC | > 1 µM | > 10 µM | > 10 µM | > 10 µM | 
8 | CCOc1cc(CN2CCC(Nc3nc4cc(OC(F)(F)F)ccc4o3)CC2)ccc1OC | 0.354 µM | > 10 µM | > 10 µM | > 10 µM | 
9 | CC(C)Oc1cc(CN2CCC(Nc3nc4ccccc4o3)CC2)cc(OC(C)C)c1 | 0.031 µM | > 10 µM | > 10 µM | > 10 µM | 
10 | CCOc1cc(CN2CCC(Nc3nc4ccc(Cl)cc4s3)CC2)ccc1OC | 0.361 µM | > 10 µM | > 10 µM | > 10 µM | 
11 | COc1ccc(CN2CCC(Nc3nc4ccccc4o3)CC2)cc1OC | 0.472 µM | > 10 µM | > 10 µM | > 10 µM | 
12 | COc1ccc(CN2CCC(Nc3nc4ccccc4o3)CC2)cc1OCCF | 0.487 µM | > 10 µM | > 10 µM | > 10 µM | 
13 | CCOc1cc(CN2CCC(Nc3nc4cc([N+](=O)[O-])ccc4o3)CC2)ccc1OC | 0.252 µM | > 10 µM | > 10 µM | > 10 µM | 
14 | CCOc1cc(CN2CCC(Nc3nc4ccccc4o3)CC2)cnc1OC | > 1 µM | > 10 µM | > 10 µM | > 10 µM | 
15 | CCOc1cc(CN2CCC(Nc3nc4ccncc4o3)CC2)ccc1OC | 0.72 µM | > 10 µM | > 10 µM | > 10 µM | 
16 | CCOc1cc(CN2CCC(Nc3nc4cc(NS(=O)(=O)c5cn(C)cn5)ccc4o3)CC2)ccc1OC | 0.175 µM | > 10 µM | > 10 µM | > 10 µM | solubility [5]: > 720 µg/mL; Papp [6]: 0.49 ×10⁻⁶ cm/s; logD [7]: 1.48; pKa [8]: 7.91; clearance [9]: 41 mL/min/kg; Vd [10]: 2.2 L/kg; half-life [11]: 1.5 h; bioavailability [12]: 2%
17 | CCOc1cc(CN2CCC(Nc3nc4cc(S(=O)(=O)CC)ccc4o3)CC2)cc(OC2CCOCC2)c1 | 0.055 µM | > 10 µM | > 10 µM | > 10 µM | Ki (Histamine H1 receptor): 38.4 µM; Ratio Ki (Homo sapiens): 698; solubility [5]: 183 µg/mL (≈ 337 µM); Papp [6]: 1.75 ×10⁻⁶ cm/s; logD [7]: 3.13; pKa [8]: 7.55
18 | CCOc1cc(CN2CCC(Nc3nc4cc(Cl)c(S(N)(=O)=O)cc4o3)CC2)cc(OCC)c1F | 0.252 µM | > 10 µM | > 10 µM | > 10 µM | solubility [5]: 32 µg/mL (≈ 60.7 µM); Papp [6]: 2.45 ×10⁻⁶ cm/s; logD [7]: 2.78; pKa [8]: 7.61
19 | CCOc1cc(CN2CCC(Nc3nc4ccccc4o3)CC2)ccc1C(F)(F)F | 0.524 µM | > 10 µM | > 10 µM | > 10 µM | 
20 | CCOc1cc(CN2CCC(Nc3nc4ccccc4o3)CC2)ccc1OC(C)C | > 1 µM | > 10 µM | > 10 µM | > 10 µM | 
21 | COc1ccc(CN2CCC(Nc3nc4ccccc4o3)CC2)cc1OC1CCCC1 |  | > 10 µM | > 10 µM | > 10 µM | 
22 | CCOc1cc(CN2CCC(Nc3nc4cc(NC(C)=O)ccc4o3)CC2)ccc1OC | 0.357 µM | > 10 µM | > 10 µM | > 10 µM | 
23 | COc1ccc(CCN2CCC(Nc3nc4ccccc4n3Cc3ccc(F)cc3)CC2)cc1 [ASTEMIZOLE] |  | > 10 µM | > 10 µM | > 10 µM | 
